Test results published in ChEMBL document CHEMBL5046217, “Discovery of New Imidazo[2,1-b]thiazole Derivatives as Potent Pan-RAF Inhibitors with Promising In Vitro and In Vivo Anti-melanoma Activity” (J Med Chem, 2021).

How the values were obtained:
[1] = tested on: UACC-62; assay: Antiproliferative activity against human UACC-62 cells assessed as cell growth inhibition measured after 48 hrs by SRB assay; settings: UACC-62, 48 h
[2] = target: T1, Receptor-type tyrosine-protein kinase FLT3 (Homo sapiens, UniProt P36888); assay: Inhibition of FLT3 (unknown origin) incubated for 1 hr by qPCR analysis
T1 sequence (P36888 whole entry): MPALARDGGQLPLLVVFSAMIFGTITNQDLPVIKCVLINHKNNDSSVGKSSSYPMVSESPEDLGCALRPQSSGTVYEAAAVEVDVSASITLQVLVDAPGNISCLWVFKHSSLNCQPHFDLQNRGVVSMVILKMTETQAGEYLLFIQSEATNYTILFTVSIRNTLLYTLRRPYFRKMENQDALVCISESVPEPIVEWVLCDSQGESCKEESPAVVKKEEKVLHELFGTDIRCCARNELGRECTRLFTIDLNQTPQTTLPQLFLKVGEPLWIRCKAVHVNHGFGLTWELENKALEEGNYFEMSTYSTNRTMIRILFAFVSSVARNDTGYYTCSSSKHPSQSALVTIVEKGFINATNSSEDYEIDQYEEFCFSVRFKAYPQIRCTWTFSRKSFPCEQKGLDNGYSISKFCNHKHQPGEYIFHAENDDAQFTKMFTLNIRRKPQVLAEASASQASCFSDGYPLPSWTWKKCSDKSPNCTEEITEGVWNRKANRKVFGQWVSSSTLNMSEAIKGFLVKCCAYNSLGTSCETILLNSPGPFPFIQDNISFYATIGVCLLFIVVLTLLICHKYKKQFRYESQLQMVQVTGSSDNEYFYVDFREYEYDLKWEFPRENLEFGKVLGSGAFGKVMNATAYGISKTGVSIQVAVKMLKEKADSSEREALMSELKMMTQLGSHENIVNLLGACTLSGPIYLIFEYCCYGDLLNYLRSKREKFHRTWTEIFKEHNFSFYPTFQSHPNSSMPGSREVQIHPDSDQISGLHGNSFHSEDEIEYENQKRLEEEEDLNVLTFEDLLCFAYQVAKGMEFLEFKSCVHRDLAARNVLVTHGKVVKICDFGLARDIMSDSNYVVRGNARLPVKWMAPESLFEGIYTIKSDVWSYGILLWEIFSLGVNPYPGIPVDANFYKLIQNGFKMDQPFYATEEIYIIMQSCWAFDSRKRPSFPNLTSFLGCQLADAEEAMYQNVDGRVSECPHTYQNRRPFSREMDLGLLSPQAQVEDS
Method in brief: (§1)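 Competition binding assay. Kinases were either T7-phage-tagged (grown in an E. coli BL21-derived host) or expressed in HEK-293 cells and DNA-tagged. […] Bound kinase was eluted with non-biotinylated ligand and quantified by qPCR.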

[3] = tested on: UACC-62; assay: Antiproliferative activity against human UACC-62 cells assessed as total growth inhibition measured after 48 hrs by SRB assay; settings: UACC-62, 48 h
[4] = target: Tyrosine-protein kinase ABL1 (Homo sapiens, UniProt P00519); assay: Inhibition of ABL1 (unknown origin) incubated for 1 hr by qPCR analysis
[5] = Cytotoxicity against human BJ cells assessed as cell growth inhibition incubated for 48 hrs by MTT assay; format: toxicity, cell-based
Method in brief: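 BJ1 normal skin fibroblasts were seeded at 10 × 10³ cells/well with compound in triplicate wells and grown in DMEM-F12 at 37 °C, 5% CO₂, across an eight-point dilution series. Growth inhibition was calculated as (1 − T/C) × 100, and IC50 was taken from the dose–response curve.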

[6] = tested on: NSCLC; assay: Antiproliferative activity against human NSCLC cell line assessed as cell growth inhibition measured after 48 hrs by SRB assay
[7] = tested on: Panel ovarian (Carcinoma cell lines); assay: cells; settings: Homo sapiens, 48 h, read-out: INH
[8] = target: Homeodomain-interacting protein kinase 1 (Homo sapiens, UniProt Q86Z02); assay: Inhibition of HIPK1 (unknown origin) incubated for 1 hr by qPCR analysis; method in brief: as §1
[9] = tested on: NSCLC; assay: cells; settings: Homo sapiens, 48 h, read-out: INH
[10] = tested on: SK-MEL-2; assay: Antiproliferative activity against human SK-MEL-2 cells assessed as total growth inhibition measured after 48 hrs by SRB assay; settings: SK-MEL-2, 48 h
[11] = tested on: SK-MEL-5; assay: Antiproliferative activity against human SK-MEL-5 cells assessed as total growth inhibition measured after 48 hrs by SRB assay; settings: SK-MEL-5, 48 h
[12] = tested on: Malme-3M; assay: Antiproliferative activity against human Malme-3M cells assessed as cell growth inhibition measured after 48 hrs by SRB assay
[13] = tested on: Panel colon (Carcinoma cell lines); assay: Antiproliferative activity against human Panel colon (Carcinoma cell lines) assessed as cell growth inhibition measured after 48 hrs by SRB assay
[14] = tested on: SK-MEL-28; assay: Antiproliferative activity against human SK-MEL-28 cells assessed as total growth inhibition measured after 48 hrs by SRB assay; settings: SK-MEL-28, 48 h
[15] = tested on: UACC-257; assay: Antiproliferative activity against human UACC-257 cells assessed as cell growth inhibition measured after 48 hrs by SRB assay; settings: UACC-257, 48 h
[16] = target: Serine/threonine-protein kinase/endoribonuclease IRE1 (Homo sapiens, UniProt O75460); assay: Inhibition of ERN1 (unknown origin) incubated for 1 hr by qPCR analysis; method in brief: as §1
[17] = tested on: LOX IMVI; assay: Antiproliferative activity against human LOX IMVI cells assessed as cell growth inhibition measured after 48 hrs by SRB assay
[18] = tested on: Panel renal (Carcinoma cell lines); assay: Antiproliferative activity against human Panel renal (Carcinoma cell lines) assessed as cell growth inhibition measured after 48 hrs by SRB assay
[19] = tested on: Panel ovarian (Carcinoma cell lines); assay: Antiproliferative activity against human Panel ovarian (Carcinoma cell lines) assessed as cell growth inhibition measured after 48 hrs by SRB assay
[20] = tested on: SK-MEL-2; assay: Antiproliferative activity against human SK-MEL-2 cells assessed as cell growth inhibition measured after 48 hrs by SRB assay; settings: SK-MEL-2, 48 h
[21] = tested on: Panel melanoma (Carcinoma cell lines); assay: Antiproliferative activity against human Panel melanoma (Carcinoma cell lines) assessed as cell growth inhibition measured after 48 hrs by SRB assay
[22] = tested on: LOX IMVI; assay: Antiproliferative activity against human LOX IMVI cells assessed as total growth inhibition measured after 48 hrs by SRB assay
[23] = target: Mitogen-activated protein kinase 11 (Homo sapiens, UniProt Q15759); assay: Inhibition of MAPK11 (unknown origin) incubated for 1 hr by qPCR analysis; method in brief: as §1
[24] = target: Serine/threonine-protein kinase B-raf (Homo sapiens, UniProt P15056); assay: Inhibition of human wild type BRAF using myelin basic protein as substrate in presence of [gamma-33P]ATP incubated for 40 mins by scintillation counting method
Method in brief: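 Radiometric kinase assay run at Reaction Biology. Kinase (5−10 mU) in 25 mM Tris pH 7.5, 0.02 mM EGTA, 10 mM magnesium acetate with 0.66 mg/mL myelin basic protein and [γ-33P]ATP at 1 μM ATP. Reaction started with Mg-ATP and run 40 min at room temperature, then stopped with 3% phosphoric acid. Spotted on P30 filtermat, washed, scintillation counted.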

[25] = target: Fibroblast growth factor receptor 1 (Homo sapiens, UniProt P11362); assay: Inhibition of FGFR1 (unknown origin) incubated for 1 hr by qPCR analysis
Chain of Fibroblast growth factor receptor 1 (P11362 whole entry): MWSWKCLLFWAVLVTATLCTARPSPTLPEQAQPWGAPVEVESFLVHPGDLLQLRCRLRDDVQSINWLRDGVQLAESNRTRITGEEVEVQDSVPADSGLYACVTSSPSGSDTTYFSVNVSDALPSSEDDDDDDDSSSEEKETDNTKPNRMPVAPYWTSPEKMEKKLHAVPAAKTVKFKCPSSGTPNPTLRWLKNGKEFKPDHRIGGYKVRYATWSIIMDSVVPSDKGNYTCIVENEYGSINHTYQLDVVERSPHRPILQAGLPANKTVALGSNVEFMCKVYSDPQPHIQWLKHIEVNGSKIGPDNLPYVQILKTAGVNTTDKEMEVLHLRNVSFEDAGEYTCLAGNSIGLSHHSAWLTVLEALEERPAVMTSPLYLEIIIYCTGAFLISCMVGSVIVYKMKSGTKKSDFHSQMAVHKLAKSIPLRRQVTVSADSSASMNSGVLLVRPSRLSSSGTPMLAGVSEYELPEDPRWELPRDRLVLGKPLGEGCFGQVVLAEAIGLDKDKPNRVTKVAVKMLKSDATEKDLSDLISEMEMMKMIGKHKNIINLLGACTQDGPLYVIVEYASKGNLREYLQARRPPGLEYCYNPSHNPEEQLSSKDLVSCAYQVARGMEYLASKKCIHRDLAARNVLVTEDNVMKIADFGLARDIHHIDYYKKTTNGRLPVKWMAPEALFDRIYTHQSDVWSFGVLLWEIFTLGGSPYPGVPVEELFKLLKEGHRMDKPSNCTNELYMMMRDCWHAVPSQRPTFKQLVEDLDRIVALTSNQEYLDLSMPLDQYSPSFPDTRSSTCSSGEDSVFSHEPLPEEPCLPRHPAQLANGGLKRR

Chain of Homeodomain-interacting protein kinase 1 (Q86Z02 whole entry): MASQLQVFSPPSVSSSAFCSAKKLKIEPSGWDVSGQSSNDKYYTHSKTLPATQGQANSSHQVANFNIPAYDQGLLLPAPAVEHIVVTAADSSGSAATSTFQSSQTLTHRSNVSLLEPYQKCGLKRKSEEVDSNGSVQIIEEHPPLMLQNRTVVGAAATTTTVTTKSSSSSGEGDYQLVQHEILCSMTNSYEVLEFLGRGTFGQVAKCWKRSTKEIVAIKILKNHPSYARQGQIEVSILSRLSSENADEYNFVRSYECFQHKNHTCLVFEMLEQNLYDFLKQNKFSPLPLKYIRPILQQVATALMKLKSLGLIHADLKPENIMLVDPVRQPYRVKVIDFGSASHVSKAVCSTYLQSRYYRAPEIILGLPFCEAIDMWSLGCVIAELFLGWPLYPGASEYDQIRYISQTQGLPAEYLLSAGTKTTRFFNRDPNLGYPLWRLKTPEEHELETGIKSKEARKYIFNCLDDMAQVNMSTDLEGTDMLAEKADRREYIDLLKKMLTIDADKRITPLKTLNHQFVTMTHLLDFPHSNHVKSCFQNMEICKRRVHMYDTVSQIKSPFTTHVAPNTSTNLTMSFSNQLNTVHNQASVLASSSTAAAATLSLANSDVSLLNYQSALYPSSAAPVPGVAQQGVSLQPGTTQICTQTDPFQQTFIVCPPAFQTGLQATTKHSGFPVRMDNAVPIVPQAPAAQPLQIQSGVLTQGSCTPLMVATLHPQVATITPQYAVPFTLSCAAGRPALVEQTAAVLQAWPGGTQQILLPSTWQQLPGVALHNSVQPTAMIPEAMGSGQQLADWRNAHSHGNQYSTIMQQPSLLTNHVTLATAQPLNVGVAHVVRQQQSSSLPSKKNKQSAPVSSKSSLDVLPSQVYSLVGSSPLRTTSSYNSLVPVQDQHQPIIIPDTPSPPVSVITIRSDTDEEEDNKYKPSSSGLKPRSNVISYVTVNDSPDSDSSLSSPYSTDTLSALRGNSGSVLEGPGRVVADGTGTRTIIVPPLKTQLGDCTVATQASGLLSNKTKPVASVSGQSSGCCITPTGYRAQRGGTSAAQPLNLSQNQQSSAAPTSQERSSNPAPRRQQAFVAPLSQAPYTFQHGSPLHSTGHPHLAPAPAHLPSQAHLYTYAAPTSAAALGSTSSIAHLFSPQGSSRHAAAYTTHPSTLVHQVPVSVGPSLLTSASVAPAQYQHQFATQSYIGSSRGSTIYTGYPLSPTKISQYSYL
Chain of Tyrosine-protein kinase ABL1 (P00519 whole entry): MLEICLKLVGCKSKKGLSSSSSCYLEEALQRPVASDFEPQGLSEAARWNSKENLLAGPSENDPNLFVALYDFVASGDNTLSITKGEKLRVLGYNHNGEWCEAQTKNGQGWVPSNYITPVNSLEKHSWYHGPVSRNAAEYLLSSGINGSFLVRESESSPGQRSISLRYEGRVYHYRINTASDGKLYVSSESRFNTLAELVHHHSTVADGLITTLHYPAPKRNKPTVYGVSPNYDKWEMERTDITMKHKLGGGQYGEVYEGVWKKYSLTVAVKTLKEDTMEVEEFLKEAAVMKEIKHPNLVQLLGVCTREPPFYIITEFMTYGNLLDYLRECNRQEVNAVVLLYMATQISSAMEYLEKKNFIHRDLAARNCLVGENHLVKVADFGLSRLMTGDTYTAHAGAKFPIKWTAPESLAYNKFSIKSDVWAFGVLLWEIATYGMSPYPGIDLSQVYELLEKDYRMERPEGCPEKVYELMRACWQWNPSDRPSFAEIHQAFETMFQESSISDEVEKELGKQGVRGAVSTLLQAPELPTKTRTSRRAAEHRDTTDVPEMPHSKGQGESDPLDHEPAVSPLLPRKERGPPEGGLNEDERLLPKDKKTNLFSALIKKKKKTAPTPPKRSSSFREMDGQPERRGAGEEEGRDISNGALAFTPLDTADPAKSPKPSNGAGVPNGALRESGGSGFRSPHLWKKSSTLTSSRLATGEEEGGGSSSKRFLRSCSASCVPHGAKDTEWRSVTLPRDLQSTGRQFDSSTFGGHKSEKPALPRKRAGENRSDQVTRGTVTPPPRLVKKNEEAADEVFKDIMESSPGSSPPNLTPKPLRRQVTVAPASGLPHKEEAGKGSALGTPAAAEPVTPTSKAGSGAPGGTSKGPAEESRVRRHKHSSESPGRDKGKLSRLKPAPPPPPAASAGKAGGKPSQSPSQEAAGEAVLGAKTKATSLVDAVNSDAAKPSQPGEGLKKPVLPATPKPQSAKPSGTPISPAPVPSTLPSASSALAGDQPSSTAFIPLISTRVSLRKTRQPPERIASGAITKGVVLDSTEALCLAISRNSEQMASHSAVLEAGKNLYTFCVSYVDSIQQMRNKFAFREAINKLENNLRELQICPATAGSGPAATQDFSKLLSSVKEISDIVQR
Chain of Serine/threonine-protein kinase/endoribonuclease IRE1 (O75460 whole entry): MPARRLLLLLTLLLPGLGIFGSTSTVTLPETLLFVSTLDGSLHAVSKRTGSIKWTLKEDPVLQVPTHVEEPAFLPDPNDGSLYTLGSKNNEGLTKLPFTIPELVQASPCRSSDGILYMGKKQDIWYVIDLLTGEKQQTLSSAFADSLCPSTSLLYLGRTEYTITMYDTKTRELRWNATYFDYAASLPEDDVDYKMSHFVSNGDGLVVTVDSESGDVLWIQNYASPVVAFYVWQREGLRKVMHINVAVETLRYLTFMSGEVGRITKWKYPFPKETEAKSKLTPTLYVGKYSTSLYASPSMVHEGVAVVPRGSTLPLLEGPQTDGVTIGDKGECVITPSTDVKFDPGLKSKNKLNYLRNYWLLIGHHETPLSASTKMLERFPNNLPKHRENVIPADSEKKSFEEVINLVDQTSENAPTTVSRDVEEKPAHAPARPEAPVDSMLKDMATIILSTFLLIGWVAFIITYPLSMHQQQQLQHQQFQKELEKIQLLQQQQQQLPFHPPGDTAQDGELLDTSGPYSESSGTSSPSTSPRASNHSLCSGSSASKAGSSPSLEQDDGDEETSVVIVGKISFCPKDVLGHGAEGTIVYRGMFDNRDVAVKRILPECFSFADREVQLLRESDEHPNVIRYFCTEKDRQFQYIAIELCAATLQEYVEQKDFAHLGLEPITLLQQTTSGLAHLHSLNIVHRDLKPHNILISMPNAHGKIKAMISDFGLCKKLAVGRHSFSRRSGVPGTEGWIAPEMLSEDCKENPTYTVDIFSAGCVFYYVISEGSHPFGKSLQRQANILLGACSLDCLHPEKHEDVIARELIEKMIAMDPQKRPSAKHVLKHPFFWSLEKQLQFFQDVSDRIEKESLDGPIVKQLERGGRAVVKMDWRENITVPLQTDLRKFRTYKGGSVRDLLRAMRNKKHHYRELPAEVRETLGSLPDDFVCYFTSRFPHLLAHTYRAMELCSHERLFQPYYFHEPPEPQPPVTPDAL
Chain of Serine/threonine-protein kinase B-raf (P15056 whole entry): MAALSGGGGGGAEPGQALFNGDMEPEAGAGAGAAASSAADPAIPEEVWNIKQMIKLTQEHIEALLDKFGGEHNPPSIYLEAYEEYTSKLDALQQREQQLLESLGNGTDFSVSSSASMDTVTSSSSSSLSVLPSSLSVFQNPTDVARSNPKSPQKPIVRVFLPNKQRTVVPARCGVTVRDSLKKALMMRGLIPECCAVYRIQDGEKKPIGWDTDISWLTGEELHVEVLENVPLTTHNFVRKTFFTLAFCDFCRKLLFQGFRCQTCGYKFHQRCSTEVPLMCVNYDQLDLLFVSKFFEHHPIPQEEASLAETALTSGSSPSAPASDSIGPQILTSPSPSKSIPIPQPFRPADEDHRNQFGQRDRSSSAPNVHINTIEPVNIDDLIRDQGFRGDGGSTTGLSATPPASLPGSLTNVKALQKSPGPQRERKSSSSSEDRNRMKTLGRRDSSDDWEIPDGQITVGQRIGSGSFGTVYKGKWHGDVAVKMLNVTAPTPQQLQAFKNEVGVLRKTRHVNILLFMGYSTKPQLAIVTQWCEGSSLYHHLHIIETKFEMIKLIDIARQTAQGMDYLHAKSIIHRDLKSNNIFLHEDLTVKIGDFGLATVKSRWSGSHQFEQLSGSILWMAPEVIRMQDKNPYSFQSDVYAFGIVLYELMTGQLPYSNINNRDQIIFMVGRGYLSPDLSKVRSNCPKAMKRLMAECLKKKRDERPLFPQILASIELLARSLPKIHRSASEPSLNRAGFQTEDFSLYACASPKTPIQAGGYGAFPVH

IC50 [2]: 1480 nM
IC50 [4]: 13.6 µM
IC50 [8]: 4.88 µM
IC50 [13]: 3.02 µM
IC50 [16]: 10.2 µM
IC50 [18]: 2930 nM
IC50 [19]: 2970 nM
IC50 [20]: 2320 nM
IC50 [21]: 2030 nM
IC50 [23]: 980 nM
IC50 [24]: 4.2 nM
IC50 [25]: 10.6 µM
SMILES: O=S(=O)(NCCCNc1nccc(-c2c(-c3cccc(O)c3)nc3sccn23)n1)c1cccc(F)c1
IC50 [1]: 750 nM
TGI [3]: 2730 nM
IC50 at 48 h [5]: 45.2 µM
IC50 [6]: 2550 nM
inhibition at 10 µM [7]: 75%
inhibition at 10 µM [9]: 83.1%
TGI [10]: 6.57 µM
TGI [11]: 2280 nM
IC50 [12]: 2600 nM
TGI [14]: 6.86 µM
IC50 [15]: 2850 nM
IC50 [17]: 1910 nM
TGI [22]: 5.82 µM
